High-throughput results from PubChem BioAssay.
A1 inh: inhibitors of the anti-apoptotic protein A1, read as caspase activation. MEF A1-2A-BIM cells, Caspase-Glo 3/7 luminescence, 3 h; percent of clofoctol response, vehicle zero. caspase activation, % (test concentration not listed). 0.066% of 330,000 active. AID 2462;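 active = over half of replicate activation scores above 10%, or exactly half above 10 with the replicate mean above 10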
LANA-H2B inh: blocks KSHV LANA binding to histone H2A/H2B | inhibition, % (concentration not given with the values) | Q9QR71 | 0.6% of 320,000 active | cell-free LANA-H2A/H2B peptide, fluorescence polarization | AID 2629; in the data active = inhibition mostly above about 10%, no sharp cut-off; inactive = mostly below about 6.7%
ATG4B inhibitor: blocks human ATG4B protease cleavage of LC3 substrate | Q9Y4P1 | ATG4B cleavage of LC3-PLA2, NBD-HPC fluorescence, 1 h | inhibition, % at 8.33 µM | 0.51% of 340,000 active | AID 504462; in the data active = inhibition above about 40%
AI-2 QS modul: Vibrio harveyi AI-2 quorum sensing modulation. Vibrio harveyi JMH597 AI-2 luminescence/OD600 ratio, 9 h; active compounds read low; strain lacks LuxN and CqsS sensors; 0 = neutral-control median. activity change, % at 7.5 µM. 0.4% of 300,000 active; in the data active = activity change below about -75%, passing the limit was not always enough;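 note: luminescence divided by OD600 gain over 9 h not by final OD600 alone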
HDAC3 inh: human HDAC3 inhibition; inhibition, % at 8.3 µM; AID 2718; recombinant HDAC3, fluorogenic peptide/trypsin coupled, fluorescence; O15379; 0.15% of 320,000 active; in the data active = inhibition above about 26%, passing the limit was not always enough
Target sequence (O15379 whole entry, looked up): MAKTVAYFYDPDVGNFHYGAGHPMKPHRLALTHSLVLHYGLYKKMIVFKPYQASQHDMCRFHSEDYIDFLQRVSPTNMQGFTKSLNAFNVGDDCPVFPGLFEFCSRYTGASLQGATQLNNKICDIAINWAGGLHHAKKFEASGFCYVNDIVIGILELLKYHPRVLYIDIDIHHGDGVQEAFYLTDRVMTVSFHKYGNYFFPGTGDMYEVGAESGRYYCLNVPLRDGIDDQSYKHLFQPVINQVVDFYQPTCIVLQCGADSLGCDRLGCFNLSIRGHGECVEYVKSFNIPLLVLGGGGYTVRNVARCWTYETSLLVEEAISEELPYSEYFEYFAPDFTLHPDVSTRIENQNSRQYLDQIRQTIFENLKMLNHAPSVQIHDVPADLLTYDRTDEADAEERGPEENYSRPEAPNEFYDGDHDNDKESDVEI
HKDC1 inhibitor: blocks human hexokinase HKDC1 activity; Q2TB90; recombinant HKDC1, G6PDH/diaphorase resazurin coupled fluorescence; 0.16% of 340,000 active; inhibition, % at 20 µM;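 active = inhibition above about 35% when tested at 20 µM, limit read from the data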;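 note: plate controls were DMSO wells with enzyme for no effect and DMSO wells lacking enzyme for full effect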
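Assay system: in-house recombinant HK5 (HKDC1) enzyme. Input: HKDC1 at 5 µg/mL. Medium: Tris pH 8.0 buffer with MgCl2, Tween-20, BSA, BME. Dosing: single 20 µM dose. Schedule: 90 min reaction incubation at room temperature, dark. Signal: resazurin-to-resorufin fluorescence via G6PDH and diaphorase coupling, 525/613 nm. Controls: DMSO-enzyme wells negative, buffer-substituted wells positive.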
* hit, by the source's call; · = no result given; + = active, no number; ! = not active in a repeat. In the library only some 1.8% were active in any assay of this set; here they are far more common.

SMILES	A1 inh	LANA-H2B inh	ATG4B inhibitor	AI-2 QS modul	HDAC3 inh	HKDC1 inhibitor
CC(=O)c1ccc(NC(=S)N(C)C2CCN(C)CC2)cc1	-0.4	3.8	-8.2	30.7	2.1	-5.8
C=CCNC(=S)NC(=O)c1csc([N+](=O)[O-])c1	-0.3	-4.8	-8.8	-103.8*	2.9	-0.8
CCOCCc1nnc(NC(=O)CN2C(=O)c3ccccc3C2=O)s1	0.6	4.1	-2.1	-89.2*	-1.6	-8.2
CCCC[C@@H]1C=C(C(=O)O)[C@H](c2ccc(Cl)cc2)N1S(=O)(=O)c1ccc(C)cc1	-0.8	84.4*	-2.8	·	3.3	6.0
N#CC1C=Cc2c(ccc3ccccc23)N1C(=O)c1ccccc1 (stereo not given)	·	·	3.0	·	·	1.4
O=C(/C=C/c1ccc(Br)cc1)NC(=S)NNC(=O)c1ccco1	0.6	-5.7	9.4	-100.0*	5.5	-14.6
CCCCN(CCCC)c1nc2ccccc2nc1C(C#N)C(=O)NCCCOC (stereo not given)	0.0	27.2*	-16.1	10.5	-0.1	-6.0
CC1(C)c2cc(O)ccc2OC1N1CCOCC1 (stereo not given)	9.5*	-1.6	1.3	-3.0	-9.3	0.8
CN1OC[C@@H]2CN(C(=O)CCc3ccccc3)[C@H](c3cccc(-c4ccccc4)c3)C[C@@H]21	·	·	-2.9	·	·	-1.7
CCC1(CC)C(=O)C2=C3C1[C@H](C(=O)OC)CC(C(=O)OC)C[C@H]3[C@H]1C(=O)N(c3ccccc3)C(=O)[C@H]1[C@H]2C (stereo not given in full)	1.0	-1.8	-5.3	12.9	-12.8	1.6
O=C(Nc1cccc(-n2cnnn2)c1)C1CCCN(Cc2cccc(C(F)(F)F)c2)C1 (stereo not given)	0.8	13.1*	17.9	0.6	-0.7	0.6
COc1ccc(COc2ccc3c(C)cc(=O)oc3c2)cc1	-5.2	-1.7	-7.4	-28.8	-4.8	-1.6
Cc1cc(Cl)ccc1OCCCC(=O)NO	0.0	3.7	22.7	19.1	76.8*	0.3
O=C(Nc1nnc(-c2ccccn2)o1)c1cccc(Cl)c1	-5.6	-2.5	-5.2	68.2	3.2	-4.7
CCc1noc(C)c1C(=O)NNC(=O)c1ccccc1	1.3	96.5*	4.8	·	-2.8	-6.3
O=S(=O)(Nc1ccc(S(=O)(=O)Nc2nccs2)cc1)c1ccc(Br)cc1	0.5	-4.7	-3.2	20.5	43.1*	0.1
COc1ccc(OC)c(S(=O)(=O)Nc2ccccc2C(=O)N2CCCCC2)c1	·	·	-2.0	·	·	0.7
CC(C)OC(=O)C(C(=O)C(F)(F)F)c1cc(NS(=O)(=O)c2ccc3ccccc3c2)c2ccccc2c1O (stereo not given)	0.2	·	50.9*	26.0	·	10.9
COC(=O)[C@H](CO)N1C(=O)[C@@H]2[C@H](C1=O)C1C=C[C@H]2C1	·	·	0.4	·	·	1.4
Cc1ccc(NC(=O)[C@@H]2CCCN2C(=O)[C@@H]2Cc3ccccc3CN2)c(C)c1	0.2	0.1	-1.5	12.7	2.4	0.2
CC(C)Oc1ccc(Cl)cc1Nc1nc(NCCO)nc(N2CCCC2)n1	-0.3	-1.5	4.7	16.2	28.1*	-2.2
Cc1cc(C(=O)OCC(=O)Nc2cccc(S(=O)(=O)N(C)C)c2)c(C)o1	0.5	-2.2	-5.8	-88.6*	-2.9	-0.1
N#CCCn1cnc2c(=S)nc[nH]c21	-0.2	9.9*	-4.7	27.0	5.8	-9.0
O=c1c2ccccc2nc2n1CC/C2=C\N1CCN(c2ccc([N+](=O)[O-])cc2)CC1	-1.0	3.6	-7.0	7.0	9.8	-2.3
Nc1ccccc1C(=O)NNC1=C(C(=O)C(F)(F)F)CCC1	-2.6	-0.2	-3.3	30.7	45.9*	0.3
SMILES	A1 inh	LANA-H2B inh	ATG4B inhibitor	AI-2 QS modul	HDAC3 inh	HKDC1 inhibitor
C=CCC[C@H](Cc1ccc(F)cc1)C(=O)OC[C@H](Cc1c[nH]c2ccccc12)NC(=O)[C@@H](CC=C)CC(=O)NCCO	1.2	-2.9	-10.4	·	30.7*	5.4
O=C(CCN1C(=O)/C(=C\c2ccccc2Cl)SC1=S)Nc1cccnc1	-0.2	-2.4	-3.1	9.7	4.4	7.4
CC(OC(=O)C1COc2ccccc2O1)C(=O)N(C)c1ccccc1 (stereo not given)	1.0	-2.7	-2.1	18.9	-10.7	-5.8
Cc1cccc(OCC(=O)O/N=C(\N)c2ccccn2)c1C	0.0	-8.0	-8.7	-93.4*	-0.4	-1.1
c1ccc(Cc2nn3c(Cn4nnc5ccccc54)nnc3s2)cc1	21.2*	1.2	-9.1	-3.5	4.8	-12.1
CN(C)CCC1Sc2ccccc2Oc2ccccc21 (stereo not given)	1.7	-0.4	-2.4	26.6	-4.0	3.3
O=C(Nc1ccc(NC(=O)c2ccco2)c(Cl)c1)c1ccccc1	-6.3	21.4*	-9.0	-4.2	-4.0	-12.2
Cc1ccc(NCc2nnc(SCC(=O)c3ccc4c(c3)OCCO4)o2)c(C)c1	-1.2	-0.1	18.6	12.6	84.9*	10.1
CCOc1ccc(-c2csc(NC(=O)CSC3=NC(=O)CN3C(C)=O)n2)c2ccccc12	1.2	-1.5	1.6	23.4	-5.4	-9.7
Cc1ccc(C2=CC(c3cccs3)n3nnnc3N2)cc1 (stereo not given)	-0.6	23.0*	0.3	17.5	6.1	-6.9
CCCOc1ccc(-c2c(=O)n(OCC(=O)OCC)c3ccccc3[n+]2[O-])cc1	-0.9	2.7	0.6	15.0	33.6*	-0.9
CCC(C)(C)C1CCC2(CC1)NC(=O)N(CC(=O)NC(C)CCc1ccccc1)C2=O (stereo not given)	·	·	-6.8	·	·	-6.5
O=C(Nc1ccccc1C(=O)N/N=C/c1ccco1)c1ccccc1	-6.8	-1.0	-5.7	7.6	-7.0	-12.2
C=C1c2nc3ccccc3n2C=C(c2ccc(C)cc2)N1c1ccccc1	·	·	7.2	·	·	18.4
CC(=O)Nc1ccc(NC(=O)Nc2ccc(C)c(C)c2)cc1	-0.6	3.7	-9.2	11.0	6.9	4.1
COc1ccc(/C=N/Nc2nnc(-c3ncc[nH]3)c3ccccc23)cc1	-0.9	-2.1	36.4	27.3	0.7	-2.7
COc1ccc(NC2CCCN(C(=O)CCN3Cc4ccccc4C3=O)C2)cc1 (stereo not given)	0.4	20.7*	-4.6	16.5	4.6	-1.5
Cc1cc(NC(=O)Cn2cnc3sccc3c2=O)no1	1.5	2.7	4.1	·	2.7	-2.3
Cc1nn(CC(=O)Nc2ccccc2)c(=O)c2ccccc12	-0.4	-3.0	-5.9	-87.8*	-0.6	4.5
O=S1(=O)CCN(C(CCO)c2cccc(C(F)(F)F)c2)CC1 (stereo not given)	-0.2	+	-7.2	12.0	-0.7	-6.0
O=C(NC(=S)NCc1ccccc1)c1cccc(Cl)c1	1.0	0.1	8.8	4.2	2.1	-1.5
COc1cccc(C(=O)SC2=NCCS2)c1	-1.3	-8.1	-7.8	12.6	48.7*	-4.7
